# Source: ChEMBL document CHEMBL1141659, “Synthesis, properties, and perspectives of gem-diphosphono substituted-thiazoles” (2008)
# How the values were obtained:
# Rattus norvegicus = experiment: Antiresorptive activity in thyroidparathyroidectomized sc dosed rat assessed as inhibition of 1,25-dihydroxyvitamin D3-induced hypercalcemia; assay type: functional
# Method in brief: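 In vivo bone resorption was driven by 1,25-dihydroxyvitamin D3, which induced hypercalcemia in thyroparathyroidectomized (TPTX) rats. ED50 values for inhibition of resorption were determined following an earlier published method.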
# Mus musculus [1] = experiment: Antiinflammatory activity in delayed type hypersensitivity mouse model assessed as inhibition of granuloma dry weight at 100 mg/kg, sc
# Mus musculus [2] = experiment: Antiinflammatory activity in delayed type hypersensitivity mouse model assessed as inhibition of granuloma wet weight at 100 mg/kg, sc
SMILES,ED50 (Rattus norvegicus) [mg/kg],inhibition in vivo at 100 mg/kg (Mus musculus [1]) [%],inhibition in vivo at 100 mg/kg (Mus musculus [2]) [%]
O=P(O)(O)C(/C(=C/c1ccccc1Cl)c1nc2ccccc2s1)P(=O)(O)O,0.105,–,–
N#CC(c1nc2ccccc2s1)C(c1ccccc1Cl)C(P(=O)(O)O)P(=O)(O)O (stereo not drawn),0.09,41,50
NCCC(O)(P(=O)(O)O)P(=O)(O)O [PAMIDRONIC ACID],0.085,–,–
Cc1ccc(/C=C(\c2nc3ccccc3s2)C(P(=O)(O)O)P(=O)(O)O)cc1,0.125,13,6
O=C1NC(=S)SC1C(c1ccccc1O)C(P(=O)(O)O)P(=O)(O)O (stereo not drawn),0.078,51,54
CN(C)c1ccc(C(C2SC(=S)NC2=O)C(P(=O)(O)O)P(=O)(O)O)cc1 (stereo not drawn),0.07,55,52
O=[N+]([O-])c1ccccc1/C=C(\c1nc2ccccc2s1)C(P(=O)(O)O)P(=O)(O)O,0.135,11,8
O=C1NC(=S)SC1C(c1ccccc1Cl)C(P(=O)(O)O)P(=O)(O)O (stereo not drawn),0.08,44,38
O=C1NC(=S)SC1C(c1ccccc1[N+](=O)[O-])C(P(=O)(O)O)P(=O)(O)O (stereo not drawn),0.088,46,42
N#CC(c1nc2ccccc2s1)C(c1ccc(Cl)cc1)C(P(=O)(O)O)P(=O)(O)O (stereo not drawn),0.09,53,52
CN(C)c1ccc(C(C(C#N)c2nc3ccccc3s2)C(P(=O)(O)O)P(=O)(O)O)cc1 (stereo not drawn),0.08,58,53
N#CC(c1nc2ccccc2s1)C(c1ccccc1[N+](=O)[O-])C(P(=O)(O)O)P(=O)(O)O (stereo not drawn),0.105,51,48
O=P(O)(O)C(/C(=C/c1ccc(Cl)cc1)c1nc2ccccc2s1)P(=O)(O)O,0.118,–,–
N#CC(c1nc2ccccc2s1)C(c1ccc([N+](=O)[O-])cc1)C(P(=O)(O)O)P(=O)(O)O (stereo not drawn),0.095,38,50
O=[N+]([O-])c1ccc(/C=C(\c2nc3ccccc3s2)C(P(=O)(O)O)P(=O)(O)O)cc1,0.115,10,8
CN(C)c1ccc(/C=C(\c2nc3ccccc3s2)C(P(=O)(O)O)P(=O)(O)O)cc1,0.11,19,14
O=C1NC(=S)SC1C(c1ccc([N+](=O)[O-])cc1)C(P(=O)(O)O)P(=O)(O)O (stereo not drawn),0.085,46,43
O=P(O)(O)C(O)(Cc1cccnc1)P(=O)(O)O [RISEDRONIC ACID],–,44,48
Cc1ccc(C(C(C#N)c2nc3ccccc3s2)C(P(=O)(O)O)P(=O)(O)O)cc1 (stereo not drawn),0.11,38,36
O=C1NC(=S)SC1C(c1ccccc1)C(P(=O)(O)O)P(=O)(O)O (stereo not drawn),0.077,39,46
